Data: ChEMBL document CHEMBL1134258, “NAC/MEA conjugate: a new potent antioxidant which increases the GSH level in various cell lines” (Bioorg Med Chem Lett, 2001)

Experiments:
Homo sapiens [1] = species on record: Homo sapiens; test: Effective dose required to inhibit 70% of HIV-1 Ba-L-infected MDM''s at 0.01 uM; assay type: functional
[2] = Tested for cytotoxic concentration in human macrophage-derived monocytes (MDMs) at 24 hr treatment; assay type: cell-based
Outline: (§1)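 Human MDMs from donor PBMCs (elutriated monocytes, 7 days differentiation) exposed to the compound for 24 h or 12 days. Cytotoxicity read by neutral-red uptake; CC50 taken as the mean of three independent experiments, each in triplicate.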

Homo sapiens [3] = species on record: Homo sapiens; test: Effective dose required to inhibit 50% of HIV-1 Ba-L-infected MDM''s at 0.001 uM; assay type: functional
Homo sapiens [4] = species on record: Homo sapiens; test: Effective dose required to inhibit 90% of HIV-1 Ba-L-infected MDM''s at 0.001 uM; assay type: functional
Homo sapiens [5] = species on record: Homo sapiens; test: Effective dose required to inhibit 90% of HIV-1 Ba-L-infected MDM''s at 0.01 uM; assay type: functional
[6] = Effect on intracellular GSH content at 250 uM in human macrophage-derived monocytes (MDMs); assay type: functional
Outline: (§2)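 Human MDMs from healthy-donor PBMCs (Ficoll-Hypaque gradient; monocytes split from PBLs by countercurrent centrifugal elutriation; 7 days differentiation). Cultured in DMEM Glutamax with 10% heat-inactivated FCS plus penicillin/streptomycin/neomycin. Treated 24 h, then lysed; GSH measured by Griffith's method and normalised to protein (Bradford). Run in triplicate across five independent experiments (n=15).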

[7] = Percent increase in intracellular GSH level at 10 uM in 24 hr treated human macrophage-derived monocytes (MDMs); assay type: functional; outline: as §2
[8] = Percent increase in intracellular GSH level at 100 uM in 24 hr treated human macrophage-derived monocytes (MDMs); assay type: functional; outline: as §2
[9] = Percent increase in intracellular GSH level at 1000 uM in 24 hr treated human macrophage-derived monocytes (MDMs); assay type: functional; outline: as §2
[10] = Percent increase in intracellular GSH level at 250 uM in 24 hr treated human macrophage-derived monocytes (MDMs); assay type: functional; outline: as §2
Homo sapiens [11] = species on record: Homo sapiens; test: Effective dose required to inhibit 50% of HIV-1 Ba-L-infected MDM''s at 0.01 uM; assay type: functional
Homo sapiens [12] = species on record: Homo sapiens; test: Effective dose required to inhibit 70% of HIV-1 Ba-L-infected MDM''s at 0.001 uM; assay type: functional
Mus musculus = test: Tested for intraperitoneal lethal dose in OF1 mice after 30 days; assay type: functional; details: ip, 720 h
Outline: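 Mice (OF1) dosed intraperitoneally and followed for 30 days. LD50 derived by Probit analysis, with the dose range set in a preliminary study.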

[13] = Tested for cytotoxic concentration in human macrophage-derived monocytes (MDMs) after 12 days; assay type: cell-based; outline: as §1

## CC(=O)N[C@@H](CS)C(=O)NCCSC(C)=O
Homo sapiens [1]
  ED70: 90 µM
[2]
  CC50 at 24 h: > 5000 µM
Homo sapiens [3]
  ED50: 3 µM
Homo sapiens [4]
  ED90: 75 µM
Homo sapiens [5]
  ED90: 190 µM
[6]
  GSH: 480%
[7]
  GSH: 0%
[8]
  GSH: 75%
[9]
  GSH: 140%
[10]
  GSH: 165%
Homo sapiens [11]
  ED50: 50 µM
Homo sapiens [12]
  ED70: 15 µM
Mus musculus
  LD50: 700 mg/kg
[13]
  CC50 at 288 h: 635 µM

## NCCS [CYSTEAMINE]
[6]
  GSH: 200%

## CC(=O)N[C@@H](CS)C(=O)O.NCCS
[6]
  GSH: 190%

## CC(=O)N[C@@H](CS)C(=O)O [ACETYLCYSTEINE]
[6]
  GSH: 200%
